From ChEMBL document CHEMBL2176947, “Discovery of the First Potent Inhibitors of Mutant IDH1 That Lower Tumor 2-HG in Vivo” (ACS Med Chem Lett, 2012)
Each block holds one compound with its values, some of them ahead of it. The source made the active and inactive calls. The rule behind the calls is not given here.

Columns and labels:
HT-1080 = experiment: Growth inhibition of human HT1080 cells after 72 hrs by CellTiter-Glo assay; assay type: functional; conditions: HT-1080, 72 h
Outline: (§1)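 Cells exposed to compound for 72 h, run within the same experiment as the 2-HG assay; total cellular ATP measured; concentration giving 50% growth inhibition (GI50) determined.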

[1] = target: T1, Isocitrate dehydrogenase [NADP] cytoplasmic (Homo sapiens, UniProt O75874); experiment: Inhibition of wild type IDH1 using DL-isocitrate as substrate by resazurin-based fluorimetric analysis relative to control
[2] = Growth inhibition of human U87 cells after 72 hrs by CellTiter-Glo assay; assay type: functional, U-87MG ATCC; conditions: U-87 MG; outline: as §1
[3] = target: T2, Isocitrate dehydrogenase [NADP] cytoplasmic (Homo sapiens, UniProt O75874, R132C); experiment: Inhibition of IDH1 R132C mutant using alpha-ketoglutarate as substrate after 60 mins by resazurin-based fluorimetric analysis
[4] = target: T3, Isocitrate dehydrogenase [NADP] cytoplasmic (Homo sapiens, UniProt O75874, R132H); experiment: Inhibition of IDH1 R132H mutant expressed in human U87 cells assessed as inhibition of 2-hydroxyglutarate production after 48 hrs by LC/MS analysis; assay type: cell-based, U-87MG ATCC
[5] = target: T2, Isocitrate dehydrogenase [NADP] cytoplasmic; experiment: Inhibition of IDH1 R132C mutant endogenously expressing human HT1080 cells assessed as inhibition of 2-hydroxyglutarate production after 48 hrs by LC/MS analysis
[6] = target: T3, Isocitrate dehydrogenase [NADP] cytoplasmic; experiment: Inhibition of IDH1 R132H mutant using alpha-ketoglutarate as substrate after 60 mins by resazurin-based fluorimetric analysis
[7] = target: T1, Isocitrate dehydrogenase [NADP] cytoplasmic; experiment: Inhibition of wild type IDH1 using DL-isocitrate as substrate by resazurin-based fluorimetric analysis
Mus musculus [8] = experiment: Inhibition of IDH1 R132H mutant in human U87 cells xenografted in CD1 nude mouse assessed as inhibition of 2-hydroxyglutarate production at 150 mg/kg, ip administered BID by LC/MS analysis relative to vehicle-treated control; assay type: functional, U-87MG ATCC; conditions: route intraperitoneal
Outline: (§2)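 Female nude mice bearing U87 R132H tumor xenografts dosed IP at 150 mg/kg in 0.5% MC/0.2% Tween 80, one dose or three BID doses; blood and tumor sampled at several time points; tumor 2-HG quantified by LC/MS/MS against vehicle-dosed animals.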

[9] = Fraction unbound in CD1 nude mouse plasma xenografted with human U87 cells expressing IDH1 R132H mutant at 150 mg/kg, ip administered BID for 1 day; assay type: ADME, organism-based, U-87MG ATCC; set-up: dose 150 mg/kg, route intraperitoneal
[10] = Plasma protein binding in mouse by equilibrium dialysis method; assay type: ADME, cell-free; conditions: read-out: PPB (converted)
Outline: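 Mouse plasma protein binding measured by equilibrium dialysis.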

[11] = Hepatic extraction ratio in rat liver microsomes; assay type: ADME, Microsome; conditions: read-out: ERH
Outline: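 Compound incubated with rat liver microsomes in vitro. Turnover in the incubation was used to estimate the hepatic extraction ratio. Human microsomes were run alongside.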

[12] = AUC (0 to 24 hrs) in mouse at 50 mg/kg, ip; assay type: ADME, organism-based; set-up: time < 24 hr, dose 50 mg/kg, route intraperitoneal; conditions: plasma
Outline: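 Mouse given a single IP dose of 50 mg/kg; plasma exposure expressed as AUC0−24h.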

Mus musculus [13] = experiment: Inhibition of IDH1 R132H mutant in human U87 cells xenografted in CD1 nude mouse assessed as inhibition of 2-hydroxyglutarate production at 150 mg/kg, ip administered as single dose by LC/MS analysis relative to vehicle-treated control; assay type: functional, U-87MG ATCC; conditions: route intraperitoneal; outline: as §2
[14] = system: Isocitrate dehydrogenase [NADP] cytoplasmic (Homo sapiens), O75874 [R132H]; experiment: Competitive inhibition of IDH1 R132H mutant using alpha-ketoglutarate as substrate by stopped-flow spectrophotometric analysis
[15] = system: Isocitrate dehydrogenase [NADP] cytoplasmic (Homo sapiens), O75874 [R132H]; experiment: Uncompetitive inhibition of IDH1 R132H mutant using NADPH as substrate by stopped-flow spectrophotometric analysis
[16] = system: Isocitrate dehydrogenase [NADP] cytoplasmic (Homo sapiens), O75874 [R132H]; experiment: Reversible inhibition of IDH1 R132H mutant using alpha-ketoglutarate as substrate by stopped-flow spectrophotometric analysis

T1 sequence (O75874 whole entry): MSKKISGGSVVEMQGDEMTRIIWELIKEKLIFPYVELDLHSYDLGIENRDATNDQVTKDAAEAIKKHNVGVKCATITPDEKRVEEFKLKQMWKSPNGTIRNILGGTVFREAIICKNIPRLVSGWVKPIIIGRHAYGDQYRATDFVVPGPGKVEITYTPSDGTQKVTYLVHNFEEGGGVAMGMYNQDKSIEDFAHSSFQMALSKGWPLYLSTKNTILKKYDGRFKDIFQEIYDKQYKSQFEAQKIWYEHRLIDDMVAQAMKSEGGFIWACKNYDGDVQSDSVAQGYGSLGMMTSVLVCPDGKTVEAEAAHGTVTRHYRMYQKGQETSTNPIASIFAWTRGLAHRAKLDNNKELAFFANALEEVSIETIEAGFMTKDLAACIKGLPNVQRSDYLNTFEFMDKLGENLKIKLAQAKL
T3 sequence (O75874 2-414 R132H limits assumed): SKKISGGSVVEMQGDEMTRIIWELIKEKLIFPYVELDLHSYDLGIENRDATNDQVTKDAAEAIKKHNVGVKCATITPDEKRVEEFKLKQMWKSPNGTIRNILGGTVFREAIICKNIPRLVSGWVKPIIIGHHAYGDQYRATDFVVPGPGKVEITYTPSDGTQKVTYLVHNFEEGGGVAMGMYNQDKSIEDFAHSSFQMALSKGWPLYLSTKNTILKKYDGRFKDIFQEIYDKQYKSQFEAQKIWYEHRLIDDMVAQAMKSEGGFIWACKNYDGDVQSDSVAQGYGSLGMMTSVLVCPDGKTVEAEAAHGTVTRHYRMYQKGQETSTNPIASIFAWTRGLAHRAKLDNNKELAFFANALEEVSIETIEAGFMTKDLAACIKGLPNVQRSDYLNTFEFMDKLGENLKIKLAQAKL
Isocitrate dehydrogenase [NADP] cytoplasmic (Homo sapiens), O75874 [R132H], sequence (O75874 whole entry R132H): as the sequence (O75874 whole entry) above, with R132H counted along it
T2 sequence (O75874 2-414 R132C limits assumed): as the sequence (O75874 2-414 R132H limits assumed) above, with H131C counted along it

GI50 (HT-1080): > 20000 nM
Imax [1]: 22%
IC50 [3]: 30 nM
IC50 [4]: 190 nM
IC50 [5]: 150 nM
IC50 [6]: 50 nM
IC50 [7]: 2900 nM
Structure (SMILES): Cc1ccccc1C(C(=O)NC1CCCCC1)N(C(=O)Cc1cccs1)c1cccc(F)c1 (racemic)
GI50 [2]: > 20000 nM

GI50 (HT-1080): > 20000 nM
Imax [1]: 32%
IC50 [3]: 60 nM
IC50 [4]: 290 nM
IC50 [5]: 220 nM
IC50 [6]: 100 nM
IC50 [7]: 19700 nM
Structure (SMILES): Cc1ccccc1C(C(=O)NC1CCCCC1)N(C(=O)Cc1cscn1)c1cccc(F)c1 (racemic)
GI50 [2]: > 20000 nM

IC50 [6]: 53100 nM
Structure (SMILES): Cc1ccccc1C(C(=O)NC1CCNCC1)N(C(=O)Cc1cccs1)c1cccc(F)c1 (racemic)

IC50 [6]: 7800 nM
Structure (SMILES): Cc1ccccc1C(C(=O)NC1CCCCC1)N(C(=O)CN)c1cccc(F)c1 (racemic)

IC50 [6]: 570 nM
Structure (SMILES): Cc1ccccc1NC(=O)C(c1ccccc1C)N(C(=O)Cc1cccs1)c1cccc(F)c1 (racemic)

IC50 [6]: 900 nM
Structure (SMILES): Cc1ccccc1C(C(=O)NC1CCCCC1)N(C(=O)CCl)c1cccc(F)c1 (racemic)

GI50 (HT-1080): > 20000 nM
Imax [1]: 34%
IC50 [3]: 50 nM
IC50 [4]: 210 nM
IC50 [5]: 260 nM
IC50 [6]: 50 nM
IC50 [7]: 19300 nM
Structure (SMILES): Cc1ccccc1C(C(=O)NC1CCCCC1)N(C(=O)Cc1ccncc1)c1cccc(F)c1 (racemic)
GI50 [2]: > 20000 nM

IC50 [6]: 860 nM
Structure (SMILES): Cc1ccccc1C(C(=O)NC(C)(C)C)N(C(=O)Cc1cccs1)c1cccc(F)c1 (racemic)

IC50 [6]: 290 nM
Structure (SMILES): Cc1ccccc1C(C(=O)NC1CCC1)N(C(=O)Cc1cccs1)c1cccc(F)c1 (racemic)

IC50 [6]: 640 nM
Structure (SMILES): Cc1ccccc1C(C(=O)NC1CCOCC1)N(C(=O)Cc1cccs1)c1cccc(F)c1 (racemic)

IC50 [6]: > 11000 nM
Structure (SMILES): O=C(NC1CCCCC1)[C@@H](c1ccccc1)N(C(=O)Cc1cccs1)c1cccc(F)c1

IC50 [6]: 2880 nM
Structure (SMILES): Cc1ccccc1C(C(=O)NC1CC1)N(C(=O)Cc1cccs1)c1cccc(F)c1 (racemic)

IC50 [6]: > 100000 nM
Structure (SMILES): Cc1ccccc1C(C(=O)NC1CCCCC1)N(CCc1cccs1)c1cccc(F)c1 (racemic)

IC50 [6]: 60 nM
Structure (SMILES): O=C(NC1CCCCC1)[C@H](c1ccccc1)N(C(=O)Cc1cccs1)c1cccc(F)c1

IC50 [6]: 80 nM
Structure (SMILES): O=C(NC1CCCCC1)C(c1ccccc1)N(C(=O)Cc1cccs1)c1cccc(F)c1 (configuration not stated)

IC50 [6]: > 100000 nM
Structure (SMILES): Cc1ccccc1C(CNC1CCCCC1)N(C(=O)Cc1cccs1)c1cccc(F)c1 (racemic)

inhibition [14]: Active
GI50 (HT-1080): > 20000 nM
Imax [1]: 32%
IC50 [3]: 50 nM
IC50 [4]: 580 nM
IC50 [5]: 390 nM
IC50 [6]: 90 nM
inhibition [15]: Active
inhibition [16]: Active
IC50 [7]: 7700 nM
Structure (SMILES): Cc1ccccc1C(C(=O)NC1CCCC1)N(C(=O)Cc1cccs1)c1cccc(F)c1 (configuration not stated)
GI50 [2]: > 20000 nM

More lines, now with the values behind:

Structure (SMILES): Cc1ccccc1C(C(=O)NC1CCCCC1)N(C(=O)CN1CCc2ccccc21)c1cccc(F)c1 (racemic)
IC50 [6]: 140 nM

Structure (SMILES): CN(C(=O)C(c1ccccc1)N(C(=O)Cc1cccs1)c1cccc(F)c1)C1CCCCC1 (racemic)
IC50 [6]: 3600 nM

Structure (SMILES): Cc1ccccc1C(C(=O)NC1CCCCC1)N(C(=O)CNC1CCCC1)c1cccc(F)c1 (racemic)
IC50 [6]: 450 nM

Structure (SMILES): Cc1ccccc1C(C(=O)NC1CCCCC1)N(C(=O)CNC1CCCCC1)c1cccc(F)c1 (racemic)
IC50 [6]: 1270 nM

Structure (SMILES): Cc1ccccc1C(C(=O)NC1CCCCC1)N(C(=O)CNc1ccccc1)c1cccc(F)c1 (racemic)
IC50 [6]: 60 nM

Structure (SMILES): Cc1ccccc1C(C(=O)NC1CCCCC1)N(C(=O)CNC1CC1)c1cccc(F)c1 (racemic)
IC50 [6]: 190 nM

Structure (SMILES): Cc1ccccc1C(C(=O)NC1CCCCC1)N(C(=O)Cn1c(C)nc2ccccc21)c1cccc(F)c1 (racemic)
GI50 (HT-1080): > 20000 nM
GI50 [2]: > 20000 nM
IC50 [3]: 40 nM
IC50 [4]: 240 nM
IC50 [5]: 110 nM
IC50 [6]: 80 nM
IC50 [7]: > 100000 nM

Structure (SMILES): Cc1ccccc1C(C(=O)NC1CCCCC1)N(C(=O)Cn1ccc2ccccc21)c1cccc(F)c1 (racemic)
GI50 (HT-1080): > 20000 nM
GI50 [2]: > 20000 nM
IC50 [3]: 40 nM
IC50 [4]: 370 nM
IC50 [5]: 170 nM
IC50 [6]: 70 nM
IC50 [7]: > 100000 nM

Structure (SMILES): Cc1ccccc1C(C(=O)NCc1ccccc1)N(C(=O)Cc1cccs1)c1cccc(F)c1 (racemic)
IC50 [6]: 1800 nM

Structure (SMILES): Cc1ccccc1C(C(=O)NC1CCCCC1)N(C(=O)CN1CCCC1)c1cccc(F)c1 (racemic)
IC50 [6]: 1630 nM

Structure (SMILES): Cc1ccccc1C(C(=O)NC1CCCCC1)N(C(=O)Cc1c[nH]c2ccccc12)c1cccc(F)c1 (racemic)
GI50 (HT-1080): > 3000 nM
Imax [1]: 39%
GI50 [2]: > 20000 nM
IC50 [3]: 30 nM
IC50 [4]: 360 nM
IC50 [5]: 90 nM
IC50 [6]: 60 nM
IC50 [7]: 6300 nM

Structure (SMILES): CC(C(=O)NC1CCCCC1)(c1ccccc1)N(C(=O)Cc1cccs1)c1cccc(F)c1 (racemic)
IC50 [6]: 1400 nM

Structure (SMILES): Cc1ccccc1C(C(=O)NC1CCCCC1)N(C(=O)CN1CCOCC1)c1cccc(F)c1 (racemic)
IC50 [6]: 240 nM

Structure (SMILES): Cc1ccccc1C(C(=O)NC1CCCCC1)N(C(=O)CN1CCNCC1)c1cccc(F)c1 (racemic)
IC50 [6]: 5640 nM

Structure (SMILES): Cc1ccccc1C(C(=O)NC1CCCCC1)N(C(=O)Cn1cncn1)c1cccc(F)c1 (racemic)
IC50 [6]: 140 nM

Structure (SMILES): Cc1ccccc1C(C(=O)NC1CCCCC1)N(C(=O)Cn1cccn1)c1cccc(F)c1 (racemic)
IC50 [6]: 420 nM

Structure (SMILES): Cc1ccccc1C(C(=O)NC1CCCCC1)N(C(=O)Cc1cncnc1)c1cccc(F)c1 (racemic)
IC50 [6]: 1100 nM

Structure (SMILES): Cc1ccccc1C(C(=O)NC1CCCCC1)N(C(=O)Cn1ccnc1C)c1cccc(F)c1 (racemic)
Imax (Mus musculus [8]): 89.4%
GI50 (HT-1080): > 20000 nM
GI50 [2]: > 20000 nM
fraction unbound at 24 h [9]: 0.043
IC50 [3]: 160 nM
fraction unbound [10]: 0.043
hepatic extraction ratio [11]: 0.85
IC50 [5]: 480 nM
IC50 [6]: 70 nM
AUC(0-t) at 24 h [12]: 20800 ng·h/mL
Imax (Mus musculus [13]): 69%
IC50 [7]: > 100000 nM

Structure (SMILES): Cc1ccccc1C(C(=O)NC1CCCCC1)N(C(=O)CN(C)c1ccccc1)c1cccc(F)c1 (racemic)
IC50 [6]: 50 nM
